How the values were obtained:
Cruzipain = Cruzipain (Trypanosoma cruzi, UniProt P25779); experiment: Inhibition of Trypanosoma cruzi cruzain using Z-Phe-Arg-AMC as substrate by spectrofluorimetry
Method in brief: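 Substrate Z-Phe-Arg-AMC; activity tracked 5 min with stirring in phosphate buffer pH 6.3 with DTT at 37 °C, in cuvettes (ex 380/em 460 nm). Controls: no inhibitor, and E-64. Run in triplicate. IC50 from rates at five inhibitor concentrations by nonlinear regression.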

Cathepsin B = Cathepsin B (Homo sapiens, UniProt P07858); experiment: Inhibition of cathepsin B (unknown origin) using fluorometric Z-Phe-Arg-AMC as substrate by spectrofluorimetry
Method in brief: (§1)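 Enzyme activated 5 min with DTT in acetate buffer pH 5.5 at 37 °C, then incubated 5 min with sample. Z-Phe-Arg-AMC at 185 μM (catB) or 10 μM (catL), with stirring; fluorescence ex 355/em 460 nm. Controls: no inhibitor, and E-64. Run in triplicate. IC50 from rates at ≥7 inhibitor concentrations by nonlinear regression.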

Procathepsin L = Procathepsin L (Homo sapiens, UniProt P07711); experiment: Inhibition of cathepsin L (unknown origin) using fluorometric Z-Phe-Arg-AMC as substrate by spectrofluorimetry; method in brief: as §1
Plasmodium falciparum [1] = experiment: Antimalarial activity against Plasmodium falciparum 3D7 after 72 hrs by SYBR Green-based parasite proliferation assay; type: functional, organism-based; details: 3D7, 72 h
Method in brief: (§2)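 Parasites grown in human O+ erythrocytes in RPMI 1640 with hypoxanthine, HEPES, Albumax and 5% human serum, under 3% CO2/1% O2/96% N2 at 37 °C. Cultures were exposed to serial dilutions of compound for 72 h. Parasite DNA growth was read by SYBR Green fluorescence. EC50 was derived from quadruplicate runs, with bromophycolide A as positive control.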

Plasmodium falciparum [2] = experiment: Antimalarial activity against Plasmodium falciparum Dd2 after 72 hrs by SYBR Green-based parasite proliferation assay; type: functional; details: Dd2, 72 h; method in brief: as §2
Plasmodium falciparum [3] = experiment: Antimalarial activity against Plasmodium falciparum W2 after 72 hrs by SYBR Green-based parasite proliferation assay; type: functional, organism-based; details: W2, 72 h; method in brief: as §2

Procathepsin L, sequence (P07711 whole entry): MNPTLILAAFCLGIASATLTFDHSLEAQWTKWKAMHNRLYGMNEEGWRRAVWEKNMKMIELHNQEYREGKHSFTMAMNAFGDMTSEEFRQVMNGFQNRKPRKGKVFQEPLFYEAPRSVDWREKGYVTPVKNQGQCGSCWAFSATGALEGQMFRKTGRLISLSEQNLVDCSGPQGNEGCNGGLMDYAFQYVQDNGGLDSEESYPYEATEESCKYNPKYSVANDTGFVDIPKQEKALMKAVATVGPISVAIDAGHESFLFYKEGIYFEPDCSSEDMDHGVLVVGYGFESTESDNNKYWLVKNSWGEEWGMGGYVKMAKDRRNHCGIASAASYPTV
Cruzipain, sequence (P25779 whole entry): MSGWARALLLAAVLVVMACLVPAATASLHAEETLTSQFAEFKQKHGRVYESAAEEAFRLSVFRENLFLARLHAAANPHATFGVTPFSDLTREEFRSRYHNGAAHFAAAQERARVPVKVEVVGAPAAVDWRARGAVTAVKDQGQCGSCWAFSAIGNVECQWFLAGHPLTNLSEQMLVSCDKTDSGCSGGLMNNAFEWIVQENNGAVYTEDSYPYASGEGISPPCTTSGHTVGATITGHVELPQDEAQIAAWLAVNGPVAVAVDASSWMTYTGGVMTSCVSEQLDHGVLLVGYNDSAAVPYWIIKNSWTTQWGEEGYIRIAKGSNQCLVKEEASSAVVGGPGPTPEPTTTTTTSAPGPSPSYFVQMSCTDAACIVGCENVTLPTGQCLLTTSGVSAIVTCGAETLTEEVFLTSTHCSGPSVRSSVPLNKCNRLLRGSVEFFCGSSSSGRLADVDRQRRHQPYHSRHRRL

IC50 (Cruzipain) | IC50 (Cathepsin B) | IC50 (Procathepsin L) | Compound | EC50 (Plasmodium falciparum [1]) | EC50 (Plasmodium falciparum [2]) | EC50 (Plasmodium falciparum [3])
12 µM | > 100 µM | 3.3 µM | CC(C)=CCc1cc(CCC(=O)c2c(O)cc3c(c2O)CCC(C)(C)O3)ccc1O | – | – | –
7.1 µM | > 100 µM | 1 µM | CC(C)=CCC/C(C)=C\Cc1c(O)cc(O)c(C(=O)CCc2ccc(O)cc2)c1O | – | – | –
8.7 µM | 8.5 µM | > 100 µM | CC1(C)CCc2c(cc(O)c(C(=O)CCc3ccc4c(c3)CC3C(C)(C)CCCC3(C)O4)c2O)O1 (centres undefined) | 17.7 µM | 12.4 µM | 8.5 µM
21.6 µM | – | > 100 µM | CC1(C)CCc2cc(CCC(=O)c3c(O)cc4c(c3O)CCC(C)(C)O4)ccc2O1 | 14.4 µM | 11.7 µM | 6.7 µM
– | 0.04 µM | 0.03 µM | CC(C)C[C@H](NC(=O)[C@H]1O[C@@H]1C(=O)O)C(=O)NCCCCN=C(N)N [E-64] | – | – | –

— ChEMBL document CHEMBL3352268, “Structures and bioactivities of dihydrochalcones from Metrodorea stipularis” (J Nat Prod, 2014)
